Only some compounds are listed: those with a hit (about 9.6% of all), similar ones and a draw of the others.
TNAP act hi DEA = increases human TNAP activity under high phosphate acceptor concentration; purified TNAP, CDP-star luminescence, 1 M DEA, 30 min; active compounds read high; 0 = EDTA background, 1 = DMSO-only activity; 200,000 tested, under 10 active; AID 1136; P05186; activation factor at 20 µM;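 active = activation factor at least 2 at 20 µM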
Target sequence (P05186 whole entry, looked up): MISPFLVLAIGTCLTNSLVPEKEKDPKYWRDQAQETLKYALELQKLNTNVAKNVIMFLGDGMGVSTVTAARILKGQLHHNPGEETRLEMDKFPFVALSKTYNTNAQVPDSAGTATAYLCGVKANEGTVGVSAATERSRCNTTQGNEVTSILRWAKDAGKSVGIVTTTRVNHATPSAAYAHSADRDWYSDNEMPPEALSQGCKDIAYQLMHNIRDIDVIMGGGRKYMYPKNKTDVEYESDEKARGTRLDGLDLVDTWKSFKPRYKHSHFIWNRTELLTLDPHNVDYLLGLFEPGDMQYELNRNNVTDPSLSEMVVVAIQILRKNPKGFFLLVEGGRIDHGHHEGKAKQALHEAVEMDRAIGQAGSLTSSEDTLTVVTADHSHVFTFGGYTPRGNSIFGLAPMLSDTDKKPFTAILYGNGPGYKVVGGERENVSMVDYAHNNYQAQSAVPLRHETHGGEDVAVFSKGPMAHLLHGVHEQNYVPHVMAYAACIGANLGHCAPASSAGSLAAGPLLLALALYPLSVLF
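Dosing: 20 µM single point. System: human TNAP. Amount: TNAP 1/800 final. Incubation: 30 min, room temperature. Read-out: TNAP activation factor scaled between EDTA and DMSO control wells. Signal: luminescence from CDP-star hydrolysis. Medium: 1 M DEA, pH 9.8, Mg2+, Zn2+. Control set: EDTA negative control, DMSO positive control.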
TNAP inh hi DEA = blocks human TNAP under high phosphate acceptor concentration; purified TNAP, CDP-star luminescence, 1 M DEA; P05186; hit rate 0.03% among 200,000; inhibition, % at 20 µM;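 active = over 50% inhibition of tissue-nonspecific alkaline phosphatase at 20 µM in the single-dose screen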;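 note: plate controls were DMSO wells for no effect and EDTA-quenched wells as full inhibition for full effect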
TNAP inh noacc = TNAP (human) inhibition, acceptor-free conditions. P05186. purified TNAP, CDP-star luminescence, 30 min. inhibition, % at 20 µM. hit rate 0.26% among 200,000. AID 1012;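 active = tissue-nonspecific alkaline phosphatase inhibition above about 50% at 20 µM in the single-dose screen, limit read from the data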;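 note: 0% = DMSO negative control and 100% = EDTA positive control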
L major viab = Leishmania major promastigote growth inhibition; hit rate 9% among 200,000; inhibition, % at 10 µM; Leishmania major promastigotes, resazurin fluorescence viability; AID 1063; in the data active = inhibition above about 50%;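 note: promastigotes grown with compound for 44 hours at 28 °C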
HCT116 PTEN-null = growth suppressors of cells with PTEN tumor suppressor deletion. HCT116 PTEN-null viability, CellTiter-Glo, 60 h; active compounds read low. viability, % at 10 µM. hit rate 1.2% among 140,000. AID 827;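 active = viability at or below a set limit, 4 SD under the median of all tested compounds, cut at about 3.7% in these data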;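 note: PTEN knockout HCT116 line with beta catenin targeted HCT116 as companion control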
HCT116 bCat-KO = beta-catenin-lacking colon tumor cell growth suppression | AID 818 | hit rate 1.5% among 140,000 | HCT116 beta-catenin knockout viability, CellTiter-Glo, 60 h; active compounds read low | viability, % at 10 µM;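 active = viability at or under a set limit, the compound median less 4 SD, cut at about 6% in these data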;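 note: 0% = Hyamine 1622 control at 20 µM and 100% = untreated cell control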
Active calls of the source: *; · = not tested or not shown.

SMILES | TNAP act hi DEA | TNAP inh hi DEA | TNAP inh noacc | L major viab | HCT116 PTEN-null | HCT116 bCat-KO
COc1ccc(Nc2nnc(SCC(=O)/C=C3/N(C)c4ccccc4C3(C)C)s2)cc1 | 1.1 | -6 | -13 | 96* | 20 | 17
Cn1c(CN2CCN(c3cccc(Cl)c3)CC2)nc2ccccc21 | 1 | 0 | -7 | 68* | 86 | 91
Cc1ccc(S(=O)(=O)NN=C2CCN(Cc3ccccc3)CC2)cc1 | 1.1 | -6 | -12 | 0 | 105 | 89
CCN1CCN(CCCCSc2ccccc2)CC1 | 1 | -2 | -9 | 78* | 94 | 87
CN=c1c([N+](=O)[O-])nn(-c2ccc3c(c2)OCCO3)n1O | 1 | 4 | 3 | 43 | · | ·
O=S(=O)(NCC1NCCc2ccccc21)c1ccccc1 (stereo not given) | 1.1 | -6 | 1 | -3 | · | ·
O=C(CSc1ncnc2c1cnn2CCO)Nc1cccc(C(F)(F)F)c1 | 1 | -1 | -5 | -3 | 91 | 89
COCCCN1CN(S(=O)(=O)c2ccc(Cl)cc2)c2nc3ccccc3nc21 | 1 | -3 | 0 | 59* | 93 | 92
Cc1ccc(/C=C/C(=O)NCc2cccs2)o1 | 1.1 | -6 | -14 | -3 | · | ·
CCCn1c(Nc2nc3ccccc3n2C)nc2ccccc21 | 1.1 | -5 | -8 | 29 | 2.0* | 2.2*
Oc1ccc(N=Cc2cc(Br)c(N3CCOCC3)o2)cc1 | 1 | 2 | 3 | 67* | 103 | 98
CSc1n[nH]c(NCc2cccs2)n1 | 1 | -5 | 56* | -6 | 78 | 1.2*
CCN1CCN(C(C)C(=O)Nc2c(C)n(C)n(-c3ccccc3)c2=O)CC1 (stereo not given) | 1 | 0 | -12 | -9 | 111 | 95
Cc1ccc(NC(=O)CC(=O)c2ccc([N+](=O)[O-])cc2)cc1S(=O)(=O)Nc1cccc(Cl)c1 | 1 | 4 | 1 | 51* | · | ·
CC(=O)Nc1ccc(OCC(O)Cn2ccnc2)cc1 (stereo not given) | 1 | -4 | -7 | -5 | · | ·
CCOC(=O)c1c(NC(=O)c2ccc(C)cc2)sc2c1CC(C)(C)OC2 | 1 | 4 | -3 | 61* | 96 | 86
N/C(Cc1ccc([N+](=O)[O-])cc1)=N\OC(=O)c1ccccc1Br | 1.1 | -8 | -9 | 94* | 86 | 81
COc1ccc2cc3cc(C(=O)Nc4ccccc4N4CCN(C)CC4)oc3nc2c1 | 1.1 | -8 | 3 | 100* | 1.5* | 2.1*
Cc1ccc(C)c(Nc2nc(N)c3ccccc3n2)c1 | 1 | -3 | -18 | 98* | · | ·
CCC1CSC(Nc2ccc(C(=O)/C=C/c3ccc(OC)c(OC)c3)cc2)=N1 (stereo not given) | 1 | 0 | 0 | 96* | 3.4* | 3.0*
CC(C)(C)c1ccc(COn2c(=O)c(-c3ccco3)[n+]([O-])c3ccccc32)cc1 | 1 | -4 | 2 | 1 | 84 | 82
CCCCC(=O)Nc1cccc(-c2nc3ncccc3o2)c1 | 1 | 1 | -5 | 100* | 82 | 89
Cc1c(-c2ccccc2)oc2c(C(=O)OCC(=O)Nc3ccc(F)cc3)cccc2c1=O | 1 | 3 | -8 | -3 | 81 | 85
O/C(=C\Sc1nnc(Cc2ccccc2)o1)c1ccc(F)cc1 | 1 | -2 | -14 | -5 | 89 | 92
Cc1ccc(S(=O)(=O)Oc2ccc(/C=N/NC(=O)c3nn(C)cc3[N+](=O)[O-])cc2)cc1 | 1 | -2 | -20 | -4 | 59 | 70
CN(C)c1ccc(NC(=O)CSc2nc3ccccc3c(=O)n2C2CCCCC2)cc1 | 1 | 1 | -2 | 37 | 75 | 85
CC(=O)c1ccc(Oc2cc(-c3ccccc3)nc(-c3ccccc3)n2)cc1 | 1 | 1 | -9 | 38 | 88 | 93
COc1ccccc1N1CCN(C(=O)COc2cc(C)cc(C)c2)CC1 | 1 | 0 | -8 | 8 | · | ·
O=[N+]([O-])c1ccc(-n2nnnc2-c2ccccc2)c([N+](=O)[O-])c1 | 1 | -1 | -13 | 100* | 0.6* | 0.6*
O=C(/C=C/c1cccs1)NC(=S)NNC(=O)Cc1cccs1 | 1.1 | -5 | 1 | 64* | 33 | 36

Source: PubChem (several laboratories)
